Assay results reported in ChEMBL document CHEMBL4808178 (J Med Chem, 2021).
Active and inactive are the calls of the source. The rule behind the calls is not given here.

Assays:
MCF7 = experiment: Cytotoxicity against human MCF7 cells assessed as reduction in cell viability incubated for 72 hrs by MTT assay; format: functional, cell-based; settings: MCF7, 72 h
Procedure, shortened: (§1)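 About 5 × 10³ cells/well, seeded overnight at 37 °C, 5% CO₂, in DMEM or RPMI-1640 with 10% FBS and antibiotics. DMSO-dissolved compounds diluted in medium, exposure 72 h.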

PC-3 = experiment: Cytotoxicity against human PC3 cells assessed as reduction in cell viability incubated for 72 hrs by MTT assay; format: functional, cell-based; settings: PC-3, 72 h; procedure, shortened: as §1
HCT-116 [1] = experiment: Cytotoxicity against human HCT-116 cells assessed as reduction in cell viability incubated for 72 hrs by MTT assay; format: functional, cell-based; settings: HCT-116, 72 h; procedure, shortened: as §1
T-24 = experiment: Cytotoxicity against human T24 cells assessed as reduction in cell viability incubated for 72 hrs by MTT assay; format: functional, cell-based; settings: T-24, 72 h; procedure, shortened: as §1
L02 = experiment: Cytotoxicity against human L02 cells assessed as reduction in cell viability incubated for 72 hrs by MTT assay; format: cell-based; settings: L02, 72 h; procedure, shortened: as §1
HT-29 = experiment: Cytotoxicity against human HT-29 cells assessed as reduction in cell viability incubated for 72 hrs by MTT assay; format: functional, cell-based; settings: HT-29, 72 h
[2] = target: Dual specificity protein kinase CLK2 (Homo sapiens, UniProt P49760); experiment: Inhibition of human CLK2 incubated for 2 hrs
Dual specificity protein kinase CLK2, sequence (P49760 whole entry): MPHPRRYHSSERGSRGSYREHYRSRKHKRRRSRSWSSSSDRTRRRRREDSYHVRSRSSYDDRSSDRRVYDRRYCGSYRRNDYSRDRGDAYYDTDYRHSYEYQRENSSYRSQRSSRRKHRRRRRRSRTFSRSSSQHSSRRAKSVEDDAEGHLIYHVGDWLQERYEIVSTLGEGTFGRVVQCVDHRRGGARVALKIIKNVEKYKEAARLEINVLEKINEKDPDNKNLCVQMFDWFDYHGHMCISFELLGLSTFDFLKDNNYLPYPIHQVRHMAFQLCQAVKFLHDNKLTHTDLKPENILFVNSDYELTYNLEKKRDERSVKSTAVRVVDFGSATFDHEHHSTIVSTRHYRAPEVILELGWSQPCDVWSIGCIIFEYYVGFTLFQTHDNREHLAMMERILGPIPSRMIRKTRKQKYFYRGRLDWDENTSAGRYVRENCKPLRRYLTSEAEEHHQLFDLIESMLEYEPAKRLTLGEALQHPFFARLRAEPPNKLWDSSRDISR

HCT-116 [3] = experiment: Inhibition of cell stemness in human HCT116 cells assessed as morphological alterations at 5 uM after 10 days by microscopic analysis; format: functional, cell-based; settings: time 10.0 day
Procedure, shortened: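 Sorted ALDH⁺ HCT-116 cells, 800/well, in serum-free DMEM with B27 (1:50), EGF 20 ng/mL, β-FGF 10 ng/mL; co-incubated with compound (5 μM) or DMSO vehicle for 10 days; sphere number, diameter and morphology scored from microscopy images; mean ± SD, n = 3.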

HCT-116 [4] = experiment: Inhibition of cell stemness in human HCT116 cells assessed as inhibition of CD44+/CD133+ expression at 20 uM after 24 hrs by flow cytometry analysis; format: functional
Procedure, shortened: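 ALDH⁺ HCT-116 subpopulation sorted by flow cytometry; 2 × 10⁵ cells/well seeded overnight at 37 °C, 5% CO₂; treated 20 μM for 24 h (vehicle DMSO); stained with PE anti-CD133 and FITC anti-CD44 30 min; CD44⁺/CD133⁺ read by flow cytometry.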

| IC50 [2] [µM] | Structure (SMILES) | IC50 (MCF7) [µM] | IC50 (PC-3) [µM] | IC50 (HCT-116 [1]) [µM] | IC50 (T-24) [µM] | IC50 (L02) [µM] | IC50 (HT-29) [µM] | inhibition (HCT-116 [3]) | inhibition at 20 µM (HCT-116 [4]) [%] |
| --- | --- | --- | --- | --- | --- | --- | --- | --- | --- |
| 0.0219 | O=C(NCCN1CCOCC1)c1ccc2c(c1)nc(Nc1cccc(Cl)c1)c1ccncc12 | 11 | 3.28 | 7.98 | 8.73 | 37.8 | 13.4 |  |  |
|  | NCCCNC(=O)c1ccc2c(c1)nc(Nc1cccc(Cl)c1)c1ccncc12 | 19.7 | 14.1 | 15.9 | 37.3 | 85 | 9.87 |  |  |
| 0.00106 | O=C(OCCF)c1ccc2c(c1)nc(Nc1cccc(Cl)c1)c1ccncc12 | 5.98 | 6.4 | 4.28 | 5.91 | 57.8 | 7.8 |  |  |
|  | O=C(NCCN1CCCC1)c1ccc2c(c1)nc(Nc1cccc(Cl)c1)c1ccncc12 | 8.6 | 10.1 | 8.79 | 3.23 | 16 | 7.94 |  |  |
| 0.0097 | COC(=O)CCNC(=O)c1ccc2c(c1)nc(Nc1cccc(Cl)c1)c1ccncc12 | 4.51 | 9.94 | 8.13 | 10.7 | > 200 | 3.52 |  |  |
|  | O=C(OCCc1ccccn1)c1ccc2c(c1)nc(Nc1cccc(Cl)c1)c1ccncc12 | 10.1 | 11 | 6.91 | 22.5 | 24.9 | 9.52 |  |  |
|  | O=C(NCC(F)F)c1ccc2c(c1)nc(Nc1cccc(Cl)c1)c1ccncc12 | 10.4 | 6.12 | 16.5 | 18.1 | 18.4 |  |  |  |
|  | O=C(NCCN1CCCCC1)c1ccc2c(c1)nc(Nc1cccc(Cl)c1)c1ccncc12 | 3.74 | 6.08 | 8.6 | 3.24 | 14.3 | 13.8 |  |  |
|  | O=C(NCCCO)c1ccc2c(c1)nc(Nc1cccc(Cl)c1)c1ccncc12 | 7.71 | 8.94 | 13.7 | 18.8 | 74.2 | 11.8 |  |  |
|  | O=C(O)CCNC(=O)c1ccc2c(c1)nc(Nc1cccc(Cl)c1)c1ccncc12 | 24.6 | 16.2 | 4.6 | 24.4 | 72.8 | 19.9 |  |  |
|  | COC(=O)CCCNC(=O)c1ccc2c(c1)nc(Nc1cccc(Cl)c1)c1ccncc12 | 19.8 | 4.89 | 5.91 | 12.9 | 89.1 | 20.6 |  |  |
|  | O=C(OCCOCCOCCO)c1ccc2c(c1)nc(Nc1cccc(Cl)c1)c1ccncc12 | 13.6 | 19.2 | 9.71 | 14.1 | 30.7 | 12.6 |  |  |
| 0.00154 | O=C(OCC(F)F)c1ccc2c(c1)nc(Nc1cccc(Cl)c1)c1ccncc12 | 9.85 | 22.1 | 7.52 | 22.7 | 83.9 | 8.09 |  |  |
| 0.0196 | NCCNC(=O)c1ccc2c(c1)nc(Nc1cccc(Cl)c1)c1ccncc12 | 4.88 | 5.48 | 7.26 | 14.4 | 111 | 11.4 |  |  |
|  | CC(=O)c1cc2c(o1)C(=O)c1ccccc1C2=O [NAPABUCASIN] |  |  |  |  |  |  | Active | 89 |
|  | CS(=O)(=O)NC(=O)c1ccc2c(c1)nc(Nc1cccc(Cl)c1)c1ccncc12 | 12.2 | 4.16 | 13.2 | 23.5 | 28.4 | 17.8 |  |  |
|  | CN(C)CCNC(=O)c1ccc2c(c1)nc(Nc1cccc(Cl)c1)c1ccncc12 | 6.01 | 11.1 | 12.8 | 5.93 | 17.3 | 5.08 |  |  |
|  | O=C(OCCC(Cl)Cl)c1ccc2c(c1)nc(Nc1cccc(Cl)c1)c1ccncc12 | 14.2 | 13.5 | 20.8 | 20.6 | 22 | 18.4 |  |  |
| 0.0247 | O=C(NCCBr)c1ccc2c(c1)nc(Nc1cccc(Cl)c1)c1ccncc12 | 14.9 | 8.76 | 28.1 | 8.95 | 66.7 | 8.01 |  |  |
|  | O=C(O)CCCNC(=O)c1ccc2c(c1)nc(Nc1cccc(Cl)c1)c1ccncc12 | 19.6 | 4.2 | 24.8 | 21.1 | 32.2 | 14.5 |  |  |
| 0.00238 | O=C(OCCO)c1ccc2c(c1)nc(Nc1cccc(Cl)c1)c1ccncc12 | 15.2 | 9.15 | 10.9 | 16.6 | 45.1 | 10.9 |  |  |
| 0.00169 | O=C(OCCI)c1ccc2c(c1)nc(Nc1cccc(Cl)c1)c1ccncc12 | 10.7 | 10 | 17.7 | 17.5 | 43.5 | 17.1 |  |  |
|  | C#CCNC(=O)c1ccc2c(c1)nc(Nc1cccc(Cl)c1)c1ccncc12 | 13.9 | 7.6 | 21.2 | 18.5 | 28.4 | 16.4 |  |  |
|  | O=C(NO)c1ccc2c(c1)nc(Nc1cccc(Cl)c1)c1ccncc12 | 7.66 | 15.1 | 8.62 | 3.89 | 21.4 | 9.98 |  |  |
